Series [1] is described as follows: Inhibition of human DMT1B-IRE expressed in CHO cells assessed as blockage of ferrous influx after 20 mins by calcein fluorescence quenching method. Format: cell-based. The method in brief:
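Calcein fluorescence quench assay for DMT1 (conditions detailed in supplementary data); IC50s are the average of at least two independent determinations.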

A short description of series [2]: Apparent permeability across apical to basolateral side in human Caco2 cells. The settings on record: Caco-2. The format is ADME, cell-based. The method in brief:
(§1)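 Caco-2 cell monolayers; apparent permeability measured in both directions (apical→basolateral and basolateral→apical); […].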
On the technique in general: Passage across Caco-2 layers is used to estimate intestinal permeability.

Series [3] in a line: Apparent permeability across basolateral to apical side in human Caco2 cells. The format is ADME, cell-based. The settings on record: Caco-2. The method in brief: as §1
The target in series [4] is T1, Natural resistance-associated macrophage protein 1 (Homo sapiens, UniProt P49279).
T1 sequence (P49279 whole entry): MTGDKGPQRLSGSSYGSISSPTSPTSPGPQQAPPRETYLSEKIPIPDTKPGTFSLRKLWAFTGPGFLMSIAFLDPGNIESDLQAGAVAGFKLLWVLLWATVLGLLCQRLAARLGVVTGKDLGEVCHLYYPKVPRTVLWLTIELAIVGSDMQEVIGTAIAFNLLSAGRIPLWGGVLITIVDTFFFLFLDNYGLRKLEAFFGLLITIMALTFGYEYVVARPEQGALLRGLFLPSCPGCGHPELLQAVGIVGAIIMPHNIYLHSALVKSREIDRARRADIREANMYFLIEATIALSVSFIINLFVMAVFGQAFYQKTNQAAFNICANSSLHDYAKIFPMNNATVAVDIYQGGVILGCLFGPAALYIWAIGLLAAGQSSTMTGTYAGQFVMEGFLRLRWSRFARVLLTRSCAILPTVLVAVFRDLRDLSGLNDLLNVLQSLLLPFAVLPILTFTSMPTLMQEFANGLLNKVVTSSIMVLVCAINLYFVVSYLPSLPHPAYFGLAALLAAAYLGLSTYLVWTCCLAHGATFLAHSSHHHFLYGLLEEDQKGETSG
Kind of series: Inhibition of NRAMP1 expressed in CHO cells. The format is cell-based.

The values below come from ChEMBL document CHEMBL2057084, “Discovery of benzylisothioureas as potent divalent metal transporter 1 (DMT1) inhibitors” (Bioorg Med Chem Lett, 2012).

Take `Br.N=C(N)SCc1cccc2c1sc1c(CSC(=N)N)cccc12`: the IC50 – broadly, the midpoint of a concentration-inhibition curve – was 260 nM in series [1] and above 10000 nM in series [4]. For the same compound, the Papp A→B (in general, the apparent permeability from the apical to the basolateral side of a cell layer) in series [2] was below 0.1 ×10⁻⁶ cm/s. In addition, in series [3], the Papp B→A – broadly, the apparent permeability from the basolateral to the apical side of a cell layer – was below 0.1 ×10⁻⁶ cm/s.
With `Br.N=C(N)SCc1c(Br)ccc2c1sc1c(CSC(=N)N)c(Br)ccc12`, the IC50 in series [1] is 860 nM; in series [4] it was above 10000 nM. The Papp A→B in series [2] was determined as 4 ×10⁻⁶ cm/s. Also, the Papp B→A in series [3] is 2 ×10⁻⁶ cm/s.
With `N=C(N)SCc1ccccc1Oc1ccc(Cl)cc1CSC(=N)N`, the IC50 in series [1] was 1130 nM; in series [4], above 10000 nM.
Regarding `Br.N=C(N)SCc1c(Br)ccc2c1oc1c(CSC(=N)N)c(Br)ccc12`, the IC50 in series [1] was 110 nM; in series [4], above 10000 nM. In series [2], the Papp A→B was found to be 0.2 ×10⁻⁶ cm/s. The Papp B→A in series [3] is 0.1 ×10⁻⁶ cm/s.
The matching figures for `Br.CN(C)S(=O)(=O)c1ccc(Sc2ccc(F)cc2CSC(=N)N)c(CSC(=N)N)c1`: 950 nM, above 10000 nM, below 0.1 ×10⁻⁶ cm/s and 0.1 ×10⁻⁶ cm/s.
`Cc1ccc(CSC(=N)N)c(Sc2ccc(F)cc2CSC(=N)N)c1`: the half-maximal inhibitory concentration (IC50) in series [1] was 1450 nM; in series [4], above 10000 nM.
As to `Br.N=C(N)SCc1cc(F)ccc1Sc1ccc(F)cc1CSC(=N)N`, the IC50 in series [1] is 150 nM; in series [4], above 10000 nM. The Papp A→B in series [2] amounted to 0.4 ×10⁻⁶ cm/s. Besides, the Papp B→A in series [3] was determined as 0.4 ×10⁻⁶ cm/s.
`N=C(N)SCc1ccccc1Oc1cc(Cl)ccc1CSC(=N)N`: the IC50 in series [1] is 15000 nM; in series [4], above 10000 nM.
On to `N=C(N)SCc1cccc2c1-c1c(CSC(=N)N)cccc1C2=O`, for which the IC50 in series [1] is above 15000 nM; in series [4], above 10000 nM.
The matching figures for `N=C(N)SCc1cccc2c1Oc1c(CSC(=N)N)cccc1S2`: 150 nM and above 10000 nM.
Regarding `Cc1cccc(CSC(=N)N)c1Sc1ccccc1CSC(=N)N`, the IC50 is 3770 nM in series [1] and above 10000 nM in series [4].
Consider `Br.N=C(N)SCc1ccccc1Sc1cc(F)c(F)cc1CSC(=N)N`, for which the IC50 in series [1] is 320 nM; in series [4], above 10000 nM. In addition, the Papp A→B in series [2] was determined as 1.3 ×10⁻⁶ cm/s. Besides, in series [3], the Papp B→A was 1.4 ×10⁻⁶ cm/s.
With `N=C(N)SCc1ccccc1C(=O)c1ccc(Cl)cc1CSC(=N)N`, the IC50 in series [1] is 2920 nM; in series [4], above 10000 nM.
With `Br.N=C(N)SCc1cc(F)ccc1Oc1ccc(F)cc1CSC(=N)N`, the values for the IC50 in series [1] and in series [4] were 320 nM and above 10000 nM, respectively. Besides, the Papp A→B in series [2] is below 0.1 ×10⁻⁶ cm/s. Moreover, in series [3], the Papp B→A amounted to 0.2 ×10⁻⁶ cm/s.
The matching figures for `Br.Cc1ccc(Sc2ccccc2CSC(=N)N)c(CSC(=N)N)c1`: 490 nM, above 10000 nM, 1.5 ×10⁻⁶ cm/s and 1.4 ×10⁻⁶ cm/s.
`N=C(N)SCc1cc(Cl)ccc1Sc1ccc(Cl)cc1CSC(=N)N`: the IC50 in series [1] is 3020 nM; in series [4] it was above 10000 nM.
With `Br.N=C(N)SCc1ccccc1Sc1cc(F)ccc1CSC(=N)N`, the results for the IC50 in series [1] and in series [4] were 510 nM and above 10000 nM, respectively. For the same compound, the Papp A→B in series [2] is 0.3 ×10⁻⁶ cm/s. In addition, the Papp B→A in series [3] turned out to be 0.2 ×10⁻⁶ cm/s.
Take `Br.N=C(N)SCc1cccc2c1C(=O)c1c(CSC(=N)N)cccc1-2`: the results for the IC50 in series [1] and in series [4] were 580 nM and above 10000 nM, respectively. Besides, the Papp A→B in series [2] worked out at 0.4 ×10⁻⁶ cm/s. Also, in series [3], the Papp B→A was found to be 0.3 ×10⁻⁶ cm/s.
For `COc1ccc(Sc2ccccc2CSC(=N)N)c(CSC(=N)N)c1`, the IC50 in series [1] is 1440 nM; in series [4] it was above 10000 nM.
`Br.N=C(N)SCc1cccc2c1sc1c(CSC(=N)N)c(Br)ccc12`: the IC50 was 750 nM in series [1] and above 10000 nM in series [4]. The Papp A→B in series [2] worked out at 1.3 ×10⁻⁶ cm/s. For the same compound, the Papp B→A in series [3] came to 0.2 ×10⁻⁶ cm/s.
The matching figures for `Br.N=C(N)SCc1ccccc1Sc1ccc(F)cc1CSC(=N)N`: 150 nM, above 10000 nM, 0.3 ×10⁻⁶ cm/s and 0.2 ×10⁻⁶ cm/s.
The matching figures for `Br.N=C(N)SCc1ccccc1C(=O)c1cc([N+](=O)[O-])ccc1CSC(=N)N`: 370 nM, above 10000 nM, 0.1 ×10⁻⁶ cm/s and 0.7 ×10⁻⁶ cm/s.
In the case of `Br.N=C(N)SCc1cc(F)ccc1Sc1cc(F)c(F)cc1CSC(=N)N`, the IC50 in series [1] is 600 nM; in series [4], above 10000 nM. The Papp A→B in series [2] was below 0.1 ×10⁻⁶ cm/s. Also, the Papp B→A in series [3] stood at 0.2 ×10⁻⁶ cm/s.
Regarding `N=C(N)SCc1ccccc1C(=O)c1cc(F)ccc1CSC(=N)N`, the IC50 in series [1] is 2020 nM; in series [4], above 10000 nM.
The matching figures for `N=C(N)SCc1cc(F)ccc1Sc1c(CSC(=N)N)cccc1[N+](=O)[O-]`: 4150 nM and above 10000 nM.
For the compound `N=C(N)SCc1ccccc1C(=O)c1cc(Cl)ccc1CSC(=N)N`, the IC50 in series [1] is 5200 nM; in series [4], above 10000 nM.
In the case of `Cc1cc(C)c(CSC(=N)N)c(C)c1CSC(=N)N`, the IC50 in series [1] was 290 nM. Besides, the Papp A→B in series [2] was 0.9 ×10⁻⁶ cm/s. Besides, the Papp B→A in series [3] is 1.2 ×10⁻⁶ cm/s.
In the case of `Br.N=C(N)SCc1cc(F)ccc1Sc1ccc(C(F)(F)F)cc1CSC(=N)N`, the half-inhibitory concentration (IC50) was 690 nM in series [1] and above 10000 nM in series [4]. Further, in series [2], the apical-to-basolateral permeability (Papp A→B) was 0.1 ×10⁻⁶ cm/s. Moreover, the Papp B→A in series [3] turned out to be 3.8 ×10⁻⁶ cm/s.
As for `N=C(N)SCc1cccc2c1sc1c(CSC(=N)N)cc(F)cc12`, the values for the IC50 in series [1] and in series [4] were 90 nM and above 10000 nM, respectively.
Regarding `Br.COc1ccc(Sc2ccc(F)cc2CSC(=N)N)c(CSC(=N)N)c1`, the IC50 is 530 nM in series [1] and above 10000 nM in series [4]. Also, the Papp A→B in series [2] came out at 2.4 ×10⁻⁶ cm/s. For the same compound, the Papp B→A in series [3] worked out at 2.4 ×10⁻⁶ cm/s.
On to `Br.CS(=O)(=O)c1ccc(Sc2ccc(F)cc2CSC(=N)N)c(CSC(=N)N)c1`, for which the IC50 in series [1] is 290 nM; in series [4], above 10000 nM. Besides, the Papp A→B in series [2] is below 0.1 ×10⁻⁶ cm/s. For the same compound, the Papp B→A in series [3] is 0.1 ×10⁻⁶ cm/s.
On to `N=C(N)SCc1cccc2c1oc1c(CSC(=N)N)cc(F)cc12`, for which the half-inhibitory concentration (IC50) in series [1] is 20 nM; in series [4] it was above 10000 nM.
As to `N=C(N)SCc1ccccc1C(=O)c1ccc(F)cc1CSC(=N)N`, the IC50 in series [1] was 580 nM; in series [4], above 10000 nM.
Regarding `Br.N=C(N)SCc1cccc2c1-c1c(CSC(=N)N)cccc1-2`, the IC50 in series [1] was 100 nM; in series [4], above 10000 nM. Besides, the Papp A→B in series [2] is below 0.1 ×10⁻⁶ cm/s. In series [3], the Papp B→A came to 0.4 ×10⁻⁶ cm/s.
The matching figures for `Br.N=C(N)SCc1cc(F)cc2c1sc1c(CSC(=N)N)cc(Cl)cc12`: 40 nM, above 10000 nM, 0.5 ×10⁻⁶ cm/s and 0.2 ×10⁻⁶ cm/s.
Consider `N=C(N)SCc1ccccc1Sc1ccc(N)cc1CSC(=N)N`, for which the IC50 in series [1] was 910 nM; in series [4] it was above 10000 nM.
For `N=C(N)SCc1cc(Cl)ccc1Oc1ccc([N+](=O)[O-])cc1CSC(=N)N`, the values for the IC50 in series [1] and in series [4] were 2890 nM and above 10000 nM, respectively.
Consider `Br.N=C(N)SCc1c(F)ccc2c1oc1c(CSC(=N)N)c(F)ccc12`, for which the IC50 in series [1] is 90 nM; in series [4], above 10000 nM. The Papp A→B in series [2] stood at 5 ×10⁻⁶ cm/s. Further, in series [3], the Papp B→A was 1 ×10⁻⁶ cm/s.
For `N=C(N)SCc1cccc2sc3cccc(CSC(=N)N)c3c12`, the IC50 in series [1] was 5040 nM; in series [4], above 10000 nM.
`N=C(N)SCc1cccc2cc3cccc(CSC(=N)N)c3nc12`: the IC50 was 290 nM in series [1] and above 10000 nM in series [4]. The Papp A→B in series [2] was 0.2 ×10⁻⁶ cm/s. Besides, the Papp B→A in series [3] was 0.5 ×10⁻⁶ cm/s.
`CN(c1ccccc1CSC(=N)N)c1ccccc1CSC(=N)N`: the IC50 was 730 nM in series [1] and above 10000 nM in series [4].
The matching figures for `N=C(N)SCc1cc(F)ccc1Oc1ccc([N+](=O)[O-])cc1CSC(=N)N`: 160 nM and above 10000 nM.
Regarding `Br.N=C(N)SCc1c(Cl)ccc2c1oc1c(CSC(=N)N)c(Cl)ccc12`, the IC50 in series [1] was 270 nM; in series [4], above 10000 nM. For the same compound, the Papp A→B in series [2] was below 0.1 ×10⁻⁶ cm/s. Besides, the Papp B→A in series [3] amounted to 0.4 ×10⁻⁶ cm/s.
With `Br.N=C(N)SCc1cc(F)ccc1Oc1cc(F)ccc1CSC(=N)N`, the IC50 in series [1] is 840 nM; in series [4], above 10000 nM. Further, the Papp A→B in series [2] is below 0.1 ×10⁻⁶ cm/s. Besides, the Papp B→A in series [3] came to 0.4 ×10⁻⁶ cm/s.
The matching figures for `Br.N=C(N)SCc1cc(F)ccc1Oc1cc(Cl)ccc1CSC(=N)N`: 340 nM, above 10000 nM, 0.2 ×10⁻⁶ cm/s and 0.9 ×10⁻⁶ cm/s.
With `Br.N=C(N)SCc1cccc2c1oc1c(CSC(=N)N)cccc12`, the IC50 was 50 nM in series [1] and above 10000 nM in series [4]. The Papp A→B in series [2] was below 0.1 ×10⁻⁶ cm/s. In addition, the Papp B→A in series [3] is 0.2 ×10⁻⁶ cm/s.
